In ChEMBL document CHEMBL1141776, “Gymnoascolides A-C: aromatic butenolides from an Australian isolate of the soil ascomycete Gymnoascus reessii” (2005):
Calls of active or inactive are those of the source. The rule behind the calls is not given here.

Columns and labels:
[1] = system: Parastagonospora nodorum; test: Antifungal activity against Septoria nodorum after 48 hrs by agar-based microtiter plate assay; type: functional
In short: (§1)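 Agar-based microtiter plate assay: spores (20 000 sp/well) applied to potato dextrose agar in wells containing serial 2-fold dilutions of test compound. Plates incubated at 24 °C; fungal growth assessed qualitatively at 48 h.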

[2] = system: Candida albicans; test: Antifungal activity against Candida albicans after 48 hrs by agar-based microtiter plate assay; type: functional; in short: as §1
[3] = system: NS1; test: Cytotoxicity against mouse NS1 cells; type: functional, cell-based
[4] = system: Haemonchus contortus (nematode); test: Nematicidal activity against Haemonchus contortus
[5] = system: Bacillus subtilis; test: Antibacterial activity against Bacillus subtilis; type: functional, organism-based
[6] = system: Candida albicans; test: Antifungal activity against Candida albicans up to […] after 48 hrs by agar-based microtiter plate assay; type: functional, organism-based; in short: as §1

Row | SMILES | LD99 [1] [mg/mL] | LD99 [2] [mg/mL] | Activity [3] | Activity [4] | Activity [5] | Activity [6]
1 | CN(CC[C@H](N)CC(=O)N[C@@H]1C=C[C@@H](n2ccc(N)nc2=O)O[C@H]1C(=O)O)C(=N)N.Cl [BLASTICIDIN S HCL] | 0.0016 | 0.00039 |  |  |  | 
2 | C[C@@H]1C[C@H]2O[C@@H]2/C=C\C=C\C(=O)Cc2c(Cl)c(O)cc(O)c2C(=O)O1 [RADICICOL] | 0.012 | 0.012 |  |  |  | 
3 | CO[C@H]1OC(=O)C(c2ccccc2)=C1C(O)c1ccccc1 (stereo partly specified) |  |  | inactive | inactive | inactive | 
4 | C[C@@H]1[C@H](O)[C@@H](C)/C=C/C=C/C=C/C=C/C=C/C=C/C=C/[C@H](O[C@@H]2O[C@H](C)[C@@H](O)[C@H](N)[C@@H]2O)C[C@@H]2O[C@](O)(C[C@@H](O)C[C@@H](O)[C@H](O)CC[C@@H](O)C[C@@H](O)CC(=O)O[C@H]1C)C[C@H](O)[C@H]2C(=O)O [AMPHOTERICIN B] | 0.0031 | 0.0031 |  |  |  | 
5 | CCCC[C@H]1C(=O)O[C@H](C)[C@H](NC(=O)c2cccc(NC=O)c2O)C(=O)O[C@@H](C)[C@@H]1OC(=O)CC(C)C [ANTIMYCIN A3] | 0.0002 | 0.05 |  |  |  | 
6 | CO[C@@H]1OC(=O)C(c2ccccc2)=C1C(O)c1ccccc1 (stereo partly specified) |  |  | inactive | inactive | inactive | 
7 | O=C1OCC(Cc2ccccc2)=C1c1ccccc1 [GYMNOASCOLIDE A] | 0.013 |  | inactive | inactive | inactive | inactive
8 | C[C@@H]1C[C@@H]([C@H](O)CC2CC(=O)NC(=O)C2)C(=O)[C@@H](C)C1 [CYCLOHEXIMIDE] | 0.0063 |  |  |  |  | inactive
